According to paper PMC3929235 (Bioorganic & medicinal chemistry letters, 2013):

Tests used:
[1] = biological target: human α3β4 AChRs (Homo sapiens, UniProt P30926+P32297); experiment: Counter-screen against α3β4 nAChR; format: cell-based
Procedure, shortened: (§1)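 Membrane-potential fluorometry on HEK tsA201 cells stably expressing human receptor, cultured in high-glucose DMEM with 10% FBS, 37 °C, 5% CO2. Poly-D-lysine-coated wells seeded at 150,000 (α3β4) or 200,000 (α3β4α5) cells. Serial dilutions of test compound applied 15 min before nicotine, injected during recording. Points averaged from 3–4 wells; Hill equation fitted to enhancement relative to nicotine-evoked signal.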

[2] = biological target: human α3β2α5 AChRs (Homo sapiens, UniProt P17787+P30532+P32297); experiment: Counter-screen against α3β2α5 nAChR; format: cell-based
Chain of human α3β2α5 AChRs (P32297 32-505): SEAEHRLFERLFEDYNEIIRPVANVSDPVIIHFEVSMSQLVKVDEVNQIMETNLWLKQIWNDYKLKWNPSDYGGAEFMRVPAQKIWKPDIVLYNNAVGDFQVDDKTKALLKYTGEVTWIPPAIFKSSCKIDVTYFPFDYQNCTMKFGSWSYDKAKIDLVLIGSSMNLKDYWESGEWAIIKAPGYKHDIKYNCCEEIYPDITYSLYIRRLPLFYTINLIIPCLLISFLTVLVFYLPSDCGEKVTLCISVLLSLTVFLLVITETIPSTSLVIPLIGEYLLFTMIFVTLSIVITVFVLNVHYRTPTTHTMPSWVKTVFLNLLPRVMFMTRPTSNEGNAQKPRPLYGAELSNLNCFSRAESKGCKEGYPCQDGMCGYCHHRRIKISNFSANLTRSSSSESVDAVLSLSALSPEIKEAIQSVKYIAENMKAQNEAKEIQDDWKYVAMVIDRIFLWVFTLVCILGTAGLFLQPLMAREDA
Chain of human α3β2α5 AChRs (P17787 26-502): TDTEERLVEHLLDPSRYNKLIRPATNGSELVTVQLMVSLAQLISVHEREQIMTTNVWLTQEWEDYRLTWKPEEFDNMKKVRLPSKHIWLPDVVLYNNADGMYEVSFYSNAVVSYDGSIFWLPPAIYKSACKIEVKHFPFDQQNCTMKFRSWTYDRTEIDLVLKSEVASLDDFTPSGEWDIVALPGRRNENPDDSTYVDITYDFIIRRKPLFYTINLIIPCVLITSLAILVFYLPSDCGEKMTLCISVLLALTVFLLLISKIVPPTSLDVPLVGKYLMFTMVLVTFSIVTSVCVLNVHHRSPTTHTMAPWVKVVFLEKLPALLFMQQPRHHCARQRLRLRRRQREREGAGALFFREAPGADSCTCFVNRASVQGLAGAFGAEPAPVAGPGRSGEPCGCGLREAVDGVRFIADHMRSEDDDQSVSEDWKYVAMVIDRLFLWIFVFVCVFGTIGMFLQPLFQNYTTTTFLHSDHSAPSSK
Chain of human α3β2α5 AChRs (P30532 23-468): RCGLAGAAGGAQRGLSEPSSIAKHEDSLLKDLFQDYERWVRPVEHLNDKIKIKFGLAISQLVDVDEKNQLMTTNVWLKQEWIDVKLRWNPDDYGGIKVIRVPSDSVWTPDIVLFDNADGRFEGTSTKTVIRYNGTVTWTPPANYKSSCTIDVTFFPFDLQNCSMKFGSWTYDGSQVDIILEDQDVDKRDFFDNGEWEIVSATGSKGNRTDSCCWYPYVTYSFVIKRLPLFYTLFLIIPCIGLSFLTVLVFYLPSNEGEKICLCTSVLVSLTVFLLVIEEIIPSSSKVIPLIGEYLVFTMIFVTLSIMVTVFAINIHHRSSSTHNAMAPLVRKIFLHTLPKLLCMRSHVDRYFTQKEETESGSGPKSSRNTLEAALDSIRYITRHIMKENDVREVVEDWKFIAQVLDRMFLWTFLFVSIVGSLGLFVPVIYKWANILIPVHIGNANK
Procedure, shortened: (§2)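 HEK tsA201 cells stably expressing the human receptor, kept in high-glucose DMEM with 10% FBS at 37 °C. Seeded on poly-D-lysine wells (150,000/well α4β2, α3β2; 200,000/well α3β2α5), then held at 29 °C for 20 h to raise expression. Membrane-potential dye fluorometry. Test compound serial dilutions added 15 min before nicotine. Response enhancement over nicotine alone, 3–4 wells per point, Hill fit; efficacy relative to reference PAM.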

[3] = biological target: human α3β4α5 AChRs (Homo sapiens, UniProt P30532+P30926+P32297); experiment: Counter-screen against α3β4α5 nAChR; format: cell-based
Chain of human α3β4α5 AChRs (P32297 32-505): as the sequence (P32297 32-505) above
Chain of human α3β4α5 AChRs (P30926 22-498): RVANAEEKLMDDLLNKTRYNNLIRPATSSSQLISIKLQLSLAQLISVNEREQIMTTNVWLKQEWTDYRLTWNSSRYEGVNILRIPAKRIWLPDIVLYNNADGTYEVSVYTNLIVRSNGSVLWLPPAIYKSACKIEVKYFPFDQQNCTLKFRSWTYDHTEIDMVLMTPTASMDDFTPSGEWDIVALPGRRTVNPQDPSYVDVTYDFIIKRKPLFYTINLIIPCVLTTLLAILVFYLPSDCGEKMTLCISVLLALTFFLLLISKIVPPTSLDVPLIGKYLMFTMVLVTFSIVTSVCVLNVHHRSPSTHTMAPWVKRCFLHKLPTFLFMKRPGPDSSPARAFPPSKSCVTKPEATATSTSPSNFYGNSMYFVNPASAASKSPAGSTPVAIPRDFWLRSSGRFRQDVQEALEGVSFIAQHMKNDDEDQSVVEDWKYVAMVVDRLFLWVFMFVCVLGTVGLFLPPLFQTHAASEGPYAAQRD
Chain of human α3β4α5 AChRs (P30532 23-468): as the sequence (P30532 23-468) above
Procedure, shortened: as §1

[4] = biological target: human α4β2 AChRs (Homo sapiens, UniProt P17787+P43681); experiment: FLEXstation membrane potential assay at α4β2; format: cell-based
Chain of human α4β2 AChRs (P43681 29-627 limits assumed): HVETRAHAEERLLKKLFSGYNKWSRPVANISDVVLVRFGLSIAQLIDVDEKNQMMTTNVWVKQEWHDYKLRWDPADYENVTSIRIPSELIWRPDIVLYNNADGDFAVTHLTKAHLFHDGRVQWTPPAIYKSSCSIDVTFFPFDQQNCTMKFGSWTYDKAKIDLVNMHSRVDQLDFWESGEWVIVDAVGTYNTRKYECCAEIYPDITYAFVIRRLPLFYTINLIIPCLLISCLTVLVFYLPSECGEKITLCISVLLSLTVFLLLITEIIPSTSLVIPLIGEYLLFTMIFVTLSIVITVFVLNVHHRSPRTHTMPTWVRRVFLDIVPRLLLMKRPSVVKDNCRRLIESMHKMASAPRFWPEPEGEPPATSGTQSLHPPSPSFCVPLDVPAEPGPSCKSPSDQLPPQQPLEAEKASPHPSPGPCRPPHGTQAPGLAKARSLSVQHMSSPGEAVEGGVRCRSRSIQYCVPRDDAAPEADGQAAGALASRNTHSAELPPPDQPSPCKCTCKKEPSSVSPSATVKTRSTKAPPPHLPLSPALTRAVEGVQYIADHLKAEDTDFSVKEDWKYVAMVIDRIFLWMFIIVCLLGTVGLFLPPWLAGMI
Chain of human α4β2 AChRs (P17787 26-502): as the sequence (P17787 26-502) above
Procedure, shortened: as §2

[5] = biological target: human α4β2α5 AChRs (Homo sapiens, UniProt P17787+P30532+P43681); experiment: FLEXstation membrane potential assay, PAM of nicotine response at α4β2α5; format: cell-based; conditions: for activation at 1 µM: read-out: PAM(Y or N)
Chain of human α4β2α5 AChRs (P43681 29-627 limits assumed): as the sequence (P43681 29-627 limits assumed) above
Chain of human α4β2α5 AChRs (P17787 26-502): as the sequence (P17787 26-502) above
Chain of human α4β2α5 AChRs (P30532 23-468): as the sequence (P30532 23-468) above

[6] = biological target: human α3β2 AChRs (Homo sapiens, UniProt P17787+P32297); experiment: Counter-screen against α3β2 nAChR; format: cell-based
Chain of human α3β2 AChRs (P32297 32-505): as the sequence (P32297 32-505) above
Chain of human α3β2 AChRs (P17787 26-502): as the sequence (P17787 26-502) above
Procedure, shortened: as §2

[7] = Pharmacokinetics in mice; format: in vivo

Chain of human α3β4 AChRs (P32297 32-505): as the sequence (P32297 32-505) above
Chain of human α3β4 AChRs (P30926 22-498): as the sequence (P30926 22-498) above

| Structure (SMILES) | activation at 1 µM [5] [%] | further results |
| --- | --- | --- |
| N#Cc1cccc(-c2nc(-c3cccnc3)no2)c1 [Compound 1a, 3-(3-(pyridin-3-yl)-1,2,4-oxadiazol-5-yl)benzonitrile, reference compound] |  | activity against α3β4 [1]: no activity; activity against α3β2α5 [2]: no activity; activity against α3β4α5 [3]: no activity; agonist activity at α4β2 ([4]; without orthosteric agonist): no agonist activity; Emax ([5]; Maximum efficacy relative to NS9283): 1; activity against α3β2 [6]: no activity |
| N#Cc1cccc(-c2nc(-c3ccccc3)no2)c1 [Compound 1b] | < 50 |  |
| N#Cc1cccc(-c2nc(-c3ccccn3)no2)c1 [Compound 1c] | < 50 |  |
| N#Cc1cccc(-c2nc(-c3ccncc3)no2)c1 [Compound 1d] | < 50 |  |
| C[n+]1cccc(-c2noc(-c3cccc(C#N)c3)n2)c1 [Compound 1e] | < 50 |  |
| c1ccc(-c2nc(-c3cccnc3)no2)cc1 [Compound 4a] | < 50 |  |
| Clc1ccccc1-c1nc(-c2cccnc2)no1 [Compound 4b] | < 50 |  |
| Clc1ccc(-c2nc(-c3cccnc3)no2)cc1 [Compound 4c] | < 50 |  |
| Fc1cccc(-c2nc(-c3cccnc3)no2)c1 [Compound 4d] | < 50 |  |
| Fc1cccc(-c2nc(-c3cccnc3)no2)c1F [Compound 4e] | < 50 |  |
| O=[N+]([O-])c1ccccc1-c1nc(-c2cccnc2)no1 [Compound 4g] | < 50 |  |
| FC(F)(F)c1cccc(-c2nc(-c3cccnc3)no2)c1 [Compound 4j] | < 50 |  |
| FC(F)(F)Oc1cccc(-c2nc(-c3cccnc3)no2)c1 [Compound 4k] | < 50 |  |
| COc1cccc(-c2nc(-c3cccnc3)no2)c1 [Compound 4l] | < 50 |  |
| N#Cc1cccc(-n2ccc(-c3cccnc3)n2)c1 [Compound 5a] | < 50 |  |
| N#Cc1cccc(-n2cc(-c3cccnc3)cn2)c1 [Compound 5b] | < 50 |  |
| N#Cc1cccc(-c2ccn(-c3cccnc3)n2)c1 [Compound 5c] | < 50 |  |
| N#Cc1cccc(-c2cn(-c3cccnc3)cn2)c1 [Compound 5d] | < 50 |  |
| N#Cc1cccc(-n2cnc(-c3cccnc3)c2)c1 [Compound 5e] | < 50 |  |

| Structure (SMILES) | activation at 1 µM [5] [%] | further results |
| --- | --- | --- |
| N#Cc1cccc(-c2ncn(-c3cccnc3)n2)c1 [Compound 5f] | < 50 |  |
| N#Cc1cccc(-n2cc(-c3cccnc3)nn2)c1 [Compound 5j] | < 50 |  |
| N#Cc1cccc(-n2nnc(-c3cccnc3)n2)c1 [Compound 5k, 3-(5-(pyridin-3-yl)-2H-tetrazol-2-yl)benzonitrile] |  | activity against α3β4 [1]: no activity; activity against α3β2α5 [2]: no activity; activity against α3β4α5 [3]: no activity; PAM potency on α4β2 (in words) ([4]; compared with α4β2α5): equally potent; activity against α3β2 [6]: no activity; clearance (in words) ([7]; mice): moderate clearance; oral exposure (in words) ([7]; mice): very good oral exposure; clearance ([7]; mouse, in vivo, intravenous, 1 mg/kg): 2.76 L/h/kg |
| C[n+]1cccc(-c2nnn(-c3cccc(C#N)c3)n2)c1 [Compound 11a] | < 50 |  |
| N#Cc1cccc(-n2nnc(-c3ccccc3)n2)c1 [Compound 11b] | < 50 |  |
| N#Cc1cccc(-n2nnc(-c3ccncc3)n2)c1 [Compound 11c] | < 50 |  |
| N#Cc1cccc(-n2nnc(-c3ccccn3)n2)c1 [Compound 11d] | < 50 |  |
| N#Cc1cccc(-n2nnc(-c3ccc(Cl)nc3)n2)c1 [Compound 11e] | < 50 |  |
| N#Cc1cccc(-n2nnc(-c3cccnc3Cl)n2)c1 [Compound 11f] | < 50 |  |
| N#Cc1cccc(-n2nnc(-c3cncc(Cl)c3)n2)c1 [Compound 11g] | < 50 |  |
| N#Cc1cccc(-n2nnc(-c3cnccc3Cl)n2)c1 [Compound 11h] | < 50 |  |
| Fc1ccc(-n2nnc(-c3cccnc3)n2)c(F)c1 [Compound 12a] | < 50 |  |
| COc1ccc(OC)c(-n2nnc(-c3cccnc3)n2)c1 [Compound 12b] | < 50 |  |
| Clc1cc(Cl)cc(-n2nnc(-c3cccnc3)n2)c1 [Compound 12c] | < 50 |  |
| COc1cc(OC)cc(-n2nnc(-c3cccnc3)n2)c1 [Compound 12d] | < 50 |  |
| NC(=O)c1cccc(-n2nnc(-c3cccnc3)n2)c1 [Compound 12e] | < 50 |  |
| Cc1ccc(-n2nnc(-c3cccnc3)n2)cc1C#N [Compound 12g] | < 50 |  |
| Clc1ccccc1-n1nnc(-c2cccnc2)n1 [Compound 12i] | < 50 |  |
| Brc1cccc(-n2nnc(-c3cccnc3)n2)c1 [Compound 12j] | < 50 |  |
